From publication PMC7480498 (Journal of Extracellular Vesicles, 2020)

Assays:
[1] = In vivo toxicity: body weight and H&E staining of major organs; design: species or system nude mice
Procedure, shortened: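 BALB/c nude mice bearing subcutaneous axillary A549 xenografts (5 × 10^6 cells) were randomised at mean 80 mm3 into six groups (n = 10). Test formulations were given intravenously every two days for five doses, at 2 mg/kg and 0.8 mg/kg of the two loaded agents. One free-agent control was given by oral gavage at 20 mg/kg over 6 days. Body weight was measured every two days. At the end of treatment, one mouse per group was sacrificed, and heart, liver, spleen, lung and kidney were fixed in 4% paraformaldehyde, sectioned and stained with H&E.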

[2] = Safety evaluation: blood biochemical indices; assay type: in vivo, ICR mice; settings: normal mice, n = 3
Procedure, shortened: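 ICR mice (20–22 g) were randomly divided into six groups and given the treatments used previously. Blood biochemical indices were then assessed.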

COc1cccc2c1C(=O)c1c(O)c3c(c(O)c1C2=O)C[C@@](O)(C(=O)CO)C[C@@H]3O[C@H]1C[C@H](N)[C@H](O)[C@H](C)O1 [Free DOX, doxorubicin]
body weight ([1]; A549 tumour-bearing nude mice during treatment): substantial weight loss
cardiac tissue histology (H&E) ([1]; nude mice bearing subcutaneous A549 tumour): noticeable cardiac tissue degeneration
level of serum creatine kinase [2]: significantly elevated
